Screens as filed in PubChem.
EBI2 block: blocks human EBI2 receptor beta-arrestin signaling | P32249 | EBI2 beta-arrestin recruitment, luminescence, 7a,25-OHC stimulated | inhibition, % at 5 µM | hit rate 0.81% among 360,000 | AID 651636; in the data active = inhibition above about 38%;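 also: enzyme fragment complementation signal reports receptor beta-arrestin coupling in cells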
CXCR6 block: inhibitors of human CXCR6 receptor; hit rate 0.36% among 360,000; AID 602244; inhibition, % at 20 µM; CHO-K1 PathHunter CXCR6 beta-arrestin, luminescence; in the data active = inhibition above about 34%, passing the limit was not always enough;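 also: antagonist mode with CXCL16 agonist at 10 nM final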
APJ ag: activates the human apelin receptor APJ | hit rate 0.11% among 330,000 | P35414 | activation, % at 20 µM | CHO-K1 APJ PathHunter beta-arrestin, luminescence; 0% DMSO wells, 100% apelin;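 active = activation more than six SD over the plate average, tested at 20 µM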
Target sequence (P35414 whole entry, looked up): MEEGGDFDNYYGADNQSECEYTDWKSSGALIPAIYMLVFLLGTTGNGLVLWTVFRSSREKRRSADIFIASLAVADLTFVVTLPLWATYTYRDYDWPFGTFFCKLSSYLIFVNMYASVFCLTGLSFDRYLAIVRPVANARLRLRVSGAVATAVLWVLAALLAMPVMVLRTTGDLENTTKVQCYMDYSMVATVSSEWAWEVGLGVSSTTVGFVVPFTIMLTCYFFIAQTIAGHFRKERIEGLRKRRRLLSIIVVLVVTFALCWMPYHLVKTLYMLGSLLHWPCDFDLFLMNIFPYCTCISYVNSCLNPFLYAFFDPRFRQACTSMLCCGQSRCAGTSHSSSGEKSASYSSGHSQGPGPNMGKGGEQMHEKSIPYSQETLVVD
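Material: engineered CHO-K1 APJ arrestin reporter cells; amount: 1000 CHO-K1 reporter cells seeded per well; incubation: compound stimulation 90 min at 25 °C, detection 60 min; signal: luminescent beta-gal fragment complementation, chemiluminescent substrate; read-out basis: APJ agonist activity; controls: DMSO-only wells as negative, 10 nM Apelin-13 as positive control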
CCR6 antag: CCR6 (human) receptor antagonism; CHO-K1 CCR6 PathHunter beta-arrestin, luminescence, CCL20-stimulated; inhibition, % at 20 µM; hit rate 0.49% among 340,000; AID 493098;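 active = compounds whose inhibition of the agonist-driven luminescence signal at 20 µM reaches about 50%, limit read from the data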;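 also: cells stimulated with CCL20 at 14 nM final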
APJ antagonist: antagonists of human APJ apelin receptor; P35414; hit rate 0.32% among 330,000; CHO-K1 APJ beta-arrestin complementation, luminescence; inhibition, % at 20 µM; AID 2521;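 active = inhibition above about 40% at 20 µM, limit read from the data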;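 also: cells challenged with 10 nM apelin-13 agonist together with compound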
Large screens that a line does not name were inactive. In the library only some 1.5% were active in any assay of this set; here they are far more common.

Cc1cc2c(cc1C)-n1nnnc1C(N(C)Cc1ccccc1)C(=O)N2 (configuration not stated)	none (no result: CXCR6 block, APJ ag, CCR6 antag, APJ antagonist)
Cc1ccc(Cn2cc(CN3CC(N4CCCC4)CS3(=O)=O)nn2)cc1 (configuration not stated)	none (no result: APJ ag, CCR6 antag, APJ antagonist)
CCCCNc1c(-c2ccc(-c3ccc(C(C)=O)cc3)c(OC)c2)nc2cnccn12	EBI2 block 49
COc1ccc(C(C[N+](=O)[O-])C2(c3ccc(OC)c(OC)c3)C(=O)c3ccccc3C2=O)cc1 (configuration not stated)	CCR6 antag 59 (no result: APJ ag, APJ antagonist)
CCOc1ccc(NC(=S)NNc2ccnc3cc(Cl)ccc23)cc1	none
COc1cc(N/N=C(\C)c2ccc(N)cc2)nc(-c2ccccc2)n1	none
CCN1C(c2ccccc2)=C(c2ccccc2)S/C1=C/C=C1\SC(=S)N(C)C1=O	none (no result: APJ ag, APJ antagonist)
O=[N+]([O-])c1ccc(N/N=C/c2ccc(O)c(O)c2O)c(S(=O)(=O)N2CCOCC2)c1	CCR6 antag 51
O=C(N/N=C/c1c[nH]c2ccccc12)c1sc2ccccc2c1Cl	none
CN(C)C(=S)N=c1ssc(=S)n1Cc1ccccc1	CCR6 antag 51 (no result: APJ ag, APJ antagonist)
C[C@H]1CN([C@@H](C)CO)C(=O)c2cc(Br)cnc2O[C@H]1CN(C)Cc1ccccc1C(=O)O	none (no result: APJ ag, CCR6 antag, APJ antagonist)
Cc1ccc(S(=O)(=O)N2CCN(C(=O)C(O)c3ccccc3)CC2)cc1 (configuration not stated)	none (no result: CXCR6 block, APJ ag, CCR6 antag, APJ antagonist)
O=C(COc1ccc2ccccc2c1)N1CCCC1	none
Cc1c(C(=O)Nc2nccs2)sc2nc(-c3cccs3)cc(C(F)(F)F)c12	CCR6 antag 53
COCCNc1nc(NCC2CCCCC2)c2sc(-c3ccccc3)cc2n1	none (no result: APJ ag, CCR6 antag, APJ antagonist)
Cc1cc(Br)cn2c(Cc3cccc(F)c3)c(-c3ccccc3)nc12	none (no result: APJ ag, CCR6 antag, APJ antagonist)
O=C(Cn1ccc(=O)[nH]c1=O)c1ccc([N+](=O)[O-])o1	none (no result: APJ ag, CCR6 antag, APJ antagonist)
CN(C(=O)C1CCCN1S(=O)(=O)c1ccc(Cl)cc1)c1ccccc1 (configuration not stated)	none
O=C/C(=C\Nc1ccc(Cl)cn1)c1nc2cc(Cl)ccc2o1	none
Cc1cccc(-c2n[nH]nc2C2=CC(=O)CC(C)(C)C2)c1	none (no result: APJ ag, CCR6 antag, APJ antagonist)
CCC(C)C(=O)N1c2ccccc2C(=C2SC(C(=O)OC)=C(C(=O)OC)S2)C(=S)C1(C)C (configuration not stated)	EBI2 block 51.6
CC1=NN(c2ccccc2)C(=O)/C1=C/C=C/c1ccc(N(C)C)cc1	EBI2 block 56, CXCR6 block 71, CCR6 antag 89 (no result: APJ ag, APJ antagonist)
Nc1c(S(=O)(=O)O)cc(NC(=O)c2ccccc2)c2c1C(=O)c1ccccc1C2=O	CCR6 antag 55
CCCNC(=O)C1(C)CCCN(CCC(=O)c2ccccc2)C1 (configuration not stated)	none (no result: APJ ag, CCR6 antag, APJ antagonist)
O=[N+]([O-])c1ccc(Nc2ccccc2)c2nonc12	CCR6 antag 51, APJ antagonist 52
CC1Cc2ccccc2N1C(=O)CN(C)CC(=O)Nc1ccc(F)cc1 (configuration not stated)	none
O=C1CCC[C@@H]2C[C@@]3(C[C@@H]4CCN1[C@H]24)Nc1cc(Cl)c(Cl)cc1NC3=NCc1ccccc1	none (no result: APJ ag, APJ antagonist)
O=C(NCCc1c[nH]c2ccccc12)C1CCN(S(=O)(=O)c2ccccc2)CC1	none
CCCCNc1c(-c2ccc(SC(C)CC)c(OC)c2)nc2ccc(C)cn12 (configuration not stated)	EBI2 block 55.0
CCN(CC)CCNc1ccc(CO)c2oc3ccccc3c(=O)c12	none (no result: APJ ag, CCR6 antag, APJ antagonist)
COc1ccc([N+](=O)[O-])c(S(=O)(=O)c2ccc(Cl)cc2)n1	CXCR6 block 68, CCR6 antag 75
O=[N+]([O-])c1ccc(N2CCOCC2)cc1O	none
COc1cc(/C=C2/C(=O)NN(c3ccc(Cl)cc3)C2=O)ccc1OC(=O)c1ccco1	CXCR6 block 50, CCR6 antag 72
Cc1ccc(C(O)c2ncc(-c3ccc4ccccc4c3)[nH]2)cc1F (configuration not stated)	none (no result: APJ ag, CCR6 antag, APJ antagonist)
CC(=O)Nc1cccc(-c2cc(NC(C)=O)c3ncc(-c4ccc(C(C)=O)cc4)n3c2)c1	none (no result: APJ ag, CCR6 antag, APJ antagonist)
Cc1ccc(S(=O)(=O)N2C[C@H]3N(C(=O)OC(C)C)N(C(=O)OC(C)C)C[C@H](OC(=O)NCC4CCCCC4)[C@@]3(O)C2)cc1	none (no result: APJ ag, CCR6 antag, APJ antagonist)
C/C(=C1/C(=O)N(c2ccc([N+](=O)[O-])cc2)N=C1c1ccccc1)N(C)C	APJ antagonist 49 (no result: EBI2 block, CXCR6 block, CCR6 antag)
